Experiments:
Jurkat = assay: Inhibition of NF-kappaB binding to DNA in TNF-alpha-stimulated human Jurkat T cells pretreated for 1 hr before TNFalpha stimulation; type: cell-based
In short: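 Jurkat T cells (RPMI 1640, 10% FCS, penicillin/streptomycin) were pretreated 1 h with compound at various concentrations, then stimulated 1 h with 200 U/mL TNF-α. High-salt detergent total extracts (10-20 µg protein) were incubated 25 min at room temperature with poly(dI-dC), BSA and a 33P-labeled NF-κB oligonucleotide. The EMSA value is the lowest concentration giving complete inhibition of DNA binding. Run in duplicate.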

RAW264.7 [1] = assay: Inhibition of NF-kappaB binding to DNA in LPS-stimulated mouse RAW264.7 cells pretreated for 1 hr before LPS stimulation
RAW264.7 [2] = assay: Cytotoxicity against mouse RAW264.7 cells by trypan blue exclusion method; type: cell-based

Compound | Lowest concentration giving complete inhibition of NF-kappaB DNA binding (Jurkat) [µM] | Activity (RAW264.7 [1]) [µM] | Activity (RAW264.7 [2])
C=C1C(=O)O[C@H]2/C=C(\C)CC/C=C(/C)[C@@H](OC(=O)/C(C)=C/C)[C@H](O)[C@@H]12 | 100 | 20 | Non-toxic
C=C1C(=O)O[C@H]2/C=C(\C)CC/C=C(/C)C(=O)[C@H](OC(=O)[C@@]3(C)O[C@H]3C)[C@@H]12 | 50 | 20 | Non-toxic
C=C1C(=O)O[C@@H]2[C@H]1[C@@H](OC(=O)[C@]1(C)O[C@@H]1C)C(=O)[C@@]1(C)C=CC[C@@](C)(O)[C@@H]21 | 10 | 10 | Non-toxic
C=C1C(=O)O[C@@H]2C3O[C@]3(C)CC/C=C(\C)CC[C@@H]12 (stereo partly specified) | 20 | – | –
C=C1CCC=C(C)[C@@]2(O)[C@H](OC(=O)[C@]3(C)O[C@@H]3C)[C@@H]3[C@@H](OC(=O)[C@@H]3C)[C@H]12 | 200 | – | –

Source: ChEMBL document CHEMBL1151173, “Sesquiterpene lactones from Montanoa hibiscifolia that inhibit the transcription factor NF-kappa B” (J Nat Prod, 2004)
